Measured values from ChEMBL document CHEMBL4339252, “Prenylated Stilbenoids Affect Inflammation by Inhibiting the NF-κB/AP-1 Signaling Pathway and Cyclooxygenases and Lipoxygenase” (J Nat Prod, 2019).
pIC50: −log10 of the molar value. The source made the active and inactive calls. No cut-off for these calls is given here.

Experiments:
[1] = molecular target: T1, Prostaglandin G/H synthase 1 (Ovis aries, UniProt P05979); assay: Inhibition of ram seminal vesicle COX1 assessed as reduction in PGE2 production using arachidonic acid substrate by ELISA
T1 sequence (P05979 whole entry): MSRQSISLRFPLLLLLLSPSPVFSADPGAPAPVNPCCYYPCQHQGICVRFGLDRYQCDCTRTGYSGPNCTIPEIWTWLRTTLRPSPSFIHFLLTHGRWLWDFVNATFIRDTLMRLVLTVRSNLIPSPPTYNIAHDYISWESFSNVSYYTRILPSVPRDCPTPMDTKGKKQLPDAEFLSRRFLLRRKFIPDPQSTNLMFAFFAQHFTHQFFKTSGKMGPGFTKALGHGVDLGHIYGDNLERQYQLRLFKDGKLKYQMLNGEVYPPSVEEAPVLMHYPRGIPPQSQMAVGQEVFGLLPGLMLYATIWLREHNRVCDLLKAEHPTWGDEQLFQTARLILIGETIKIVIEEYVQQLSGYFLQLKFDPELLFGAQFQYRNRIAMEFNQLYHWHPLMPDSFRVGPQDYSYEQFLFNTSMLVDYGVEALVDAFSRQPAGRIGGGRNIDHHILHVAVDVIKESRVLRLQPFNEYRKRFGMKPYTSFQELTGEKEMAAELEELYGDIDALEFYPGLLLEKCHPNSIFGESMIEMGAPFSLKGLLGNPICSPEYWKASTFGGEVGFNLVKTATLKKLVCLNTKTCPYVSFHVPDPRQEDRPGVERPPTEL

[2] = molecular target: T2, Prostaglandin G/H synthase 2 (Homo sapiens, UniProt P35354); assay: Inhibition of human recombinant COX2 assessed as reduction in PGE2 production using arachidonic acid substrate by ELISA
T2 sequence (P35354 whole entry): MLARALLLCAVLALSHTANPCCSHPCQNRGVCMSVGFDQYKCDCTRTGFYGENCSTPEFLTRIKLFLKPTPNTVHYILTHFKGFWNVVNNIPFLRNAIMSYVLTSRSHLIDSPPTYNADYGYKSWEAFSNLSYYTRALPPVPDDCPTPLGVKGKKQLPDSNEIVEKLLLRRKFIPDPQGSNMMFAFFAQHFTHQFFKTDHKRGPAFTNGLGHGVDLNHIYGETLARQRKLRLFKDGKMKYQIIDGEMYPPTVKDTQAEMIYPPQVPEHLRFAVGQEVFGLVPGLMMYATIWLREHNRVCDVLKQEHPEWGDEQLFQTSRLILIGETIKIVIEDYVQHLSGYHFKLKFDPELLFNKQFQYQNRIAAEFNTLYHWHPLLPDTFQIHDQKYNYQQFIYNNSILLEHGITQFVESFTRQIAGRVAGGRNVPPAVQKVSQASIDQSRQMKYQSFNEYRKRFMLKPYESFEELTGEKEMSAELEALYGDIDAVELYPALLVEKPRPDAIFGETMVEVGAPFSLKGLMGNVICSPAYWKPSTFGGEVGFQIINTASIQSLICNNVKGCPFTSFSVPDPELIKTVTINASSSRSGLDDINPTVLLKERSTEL

[3] = Selectivity index, ratio of IC50 for inhibition of ram seminal vesicle COX1 to IC50 for inhibition of human recombinant COX2
[4] = molecular target: T3, Polyunsaturated fatty acid 5-lipoxygenase (Homo sapiens, UniProt P09917); assay: Inhibition of human recombinant 5-LOX assessed as reduction in leukotriene B4 synthesis using arachidonic acid substrate by ELISA; conditions: for pIC50: read-out: IC50
T3 sequence (P09917 whole entry): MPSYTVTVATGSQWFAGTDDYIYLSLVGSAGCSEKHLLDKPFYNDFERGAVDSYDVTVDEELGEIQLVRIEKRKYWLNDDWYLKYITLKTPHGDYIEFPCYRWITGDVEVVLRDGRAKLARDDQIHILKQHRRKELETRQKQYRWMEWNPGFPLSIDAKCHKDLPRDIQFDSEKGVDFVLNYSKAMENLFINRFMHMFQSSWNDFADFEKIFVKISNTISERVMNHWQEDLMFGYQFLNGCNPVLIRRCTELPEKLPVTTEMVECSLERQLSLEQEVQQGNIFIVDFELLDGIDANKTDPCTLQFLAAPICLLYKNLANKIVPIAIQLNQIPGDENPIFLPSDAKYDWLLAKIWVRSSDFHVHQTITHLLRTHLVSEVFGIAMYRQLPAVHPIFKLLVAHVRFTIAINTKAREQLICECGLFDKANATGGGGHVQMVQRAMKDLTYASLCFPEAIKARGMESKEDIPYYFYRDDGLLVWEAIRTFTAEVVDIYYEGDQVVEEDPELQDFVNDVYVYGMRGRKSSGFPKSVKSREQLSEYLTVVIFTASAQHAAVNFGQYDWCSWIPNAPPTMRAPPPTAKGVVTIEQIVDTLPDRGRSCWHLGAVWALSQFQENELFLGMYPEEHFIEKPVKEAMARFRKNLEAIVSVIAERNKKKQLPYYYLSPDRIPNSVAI

THP-1 [5] = assay: Cytotoxicity against human THP1 cells assessed as reduction in cell viability incubated for 24 hrs by WST1 dye based assay; conditions: THP-1, 24 h
In short: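 Undifferentiated THP-1 cells moved to serum-free medium at 5 × 10^5 cells/well. After 2 h, compounds in DMSO added at 0.125−20 μM and incubated 24 h. Viability read with WST-1 reagent. IC50 taken from four-parameter logistic fits of at least five-point curves, serial measurements in triplicate, means ± SE.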

THP-1 [6] = assay: Antiinflammatory activity in PMA-differentiated human THP1 cells assessed as inhibition of TNFalpha production at 1 uM pre-incubated for 1 hr before LPS-stimulation for 24 hrs by ELISA; type: functional, cell-based
In short: (§1)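 THP-1 monocytes grown in RPMI 1640 with 10% FBS and antibiotics at 37 °C, plated at 5 × 10^5 cells/well and differentiated to macrophages with phorbol myristate acetate. Pretreated 1 h with compound in DMSO, or DMSO vehicle. Then stimulated with E. coli 0111:B4 LPS (1 μg/mL); unstimulated controls got no LPS. Medium collected after 24 h, cytokine measured by ELISA. Triplicates, three or more independent experiments, means ± SE.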

Homo sapiens = organism: Homo sapiens; assay: Inhibition of LPS-stimulation dependent TLR4-induced NF-kappaB/AP-1 signaling cascade in human THP1-XBlue-MD2-CD14 cells at 1 uM pre-incubated for 1 hr before LPS-stimulation for 24 hrs by spectrophotometry
In short: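 THP-1-XBlue-MD2-CD14 reporter cells (5 × 10^5/well) pretreated 1 h with compound in DMSO, then stimulated with LPS (1 μg/mL) for 24 h. NF-κB/AP-1 activity read with Quanti-Blue reagent as OD at 655 nm and expressed against vehicle (100%). Five independent experiments in triplicate, means ± SE.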

THP-1 [7] = assay: Antiinflammatory activity in PMA-differentiated human THP1 cells assessed as inhibition of IL-1beta production at 1 uM pre-incubated for 1 hr before LPS-stimulation for 24 hrs by ELISA; type: functional, cell-based; in short: as §1
[8] = molecular target: T4, NF-kappa-B inhibitor alpha (Homo sapiens) (UniProt P25963); assay: Inhibition of IkappaBalpha degradation in LPS-stimulated human THP1-XBlue-MD2-CD14 cells at 1 uM pre-incubated for 1 hr before LPS-stimulation for 30 mins by Western blot analysis
T4 sequence (whole entry): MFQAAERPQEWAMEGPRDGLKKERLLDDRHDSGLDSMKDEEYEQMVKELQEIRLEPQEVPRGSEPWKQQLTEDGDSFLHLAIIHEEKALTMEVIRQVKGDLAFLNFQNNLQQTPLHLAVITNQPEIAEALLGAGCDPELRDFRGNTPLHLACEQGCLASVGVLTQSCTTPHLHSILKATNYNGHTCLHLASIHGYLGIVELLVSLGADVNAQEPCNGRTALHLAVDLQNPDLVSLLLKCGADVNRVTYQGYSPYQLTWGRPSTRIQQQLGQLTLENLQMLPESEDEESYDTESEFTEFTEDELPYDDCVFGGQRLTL
In short: (§2)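 THP-1-XBlue-MD2-CD14 cells pretreated with compound (1 μM), then LPS (1 μg/mL) added 1 h later. Lysates taken 30 min after LPS. 9 μg protein run on 12% PAGE, blotted to PVDF, blocked in 5% BSA. Probed for IκB-α, total and phospho p38, ERK1/2 and JNK, with β-actin as reference. ECL chemiluminescence; three independent experiments.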

[9] = molecular target: Mitogen-activated protein kinase; ERK1/ERK2 (Homo sapiens) (UniProt P27361+P28482); assay: Inhibition of ERK1/2 phosphorylation in LPS-stimulated human THP1-XBlue-MD2-CD14 cells at 1 uM pre-incubated for 1 hr before LPS-stimulation for 30 mins by Western blot analysis; in short: as §2
Mitogen-activated protein kinase; ERK1/ERK2 (Homo sapiens), sequence (P27361 whole entry, looked up): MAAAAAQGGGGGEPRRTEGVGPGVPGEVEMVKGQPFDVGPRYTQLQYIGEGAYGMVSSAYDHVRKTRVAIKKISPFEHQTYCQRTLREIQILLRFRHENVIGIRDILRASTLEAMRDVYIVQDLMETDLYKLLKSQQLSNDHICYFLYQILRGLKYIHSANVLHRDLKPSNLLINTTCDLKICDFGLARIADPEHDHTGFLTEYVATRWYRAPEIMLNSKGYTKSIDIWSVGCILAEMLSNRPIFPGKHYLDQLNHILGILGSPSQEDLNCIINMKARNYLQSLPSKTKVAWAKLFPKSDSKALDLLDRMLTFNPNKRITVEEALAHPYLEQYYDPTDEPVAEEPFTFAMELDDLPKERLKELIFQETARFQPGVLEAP
Mitogen-activated protein kinase; ERK1/ERK2 (Homo sapiens), sequence (P28482 whole entry, looked up): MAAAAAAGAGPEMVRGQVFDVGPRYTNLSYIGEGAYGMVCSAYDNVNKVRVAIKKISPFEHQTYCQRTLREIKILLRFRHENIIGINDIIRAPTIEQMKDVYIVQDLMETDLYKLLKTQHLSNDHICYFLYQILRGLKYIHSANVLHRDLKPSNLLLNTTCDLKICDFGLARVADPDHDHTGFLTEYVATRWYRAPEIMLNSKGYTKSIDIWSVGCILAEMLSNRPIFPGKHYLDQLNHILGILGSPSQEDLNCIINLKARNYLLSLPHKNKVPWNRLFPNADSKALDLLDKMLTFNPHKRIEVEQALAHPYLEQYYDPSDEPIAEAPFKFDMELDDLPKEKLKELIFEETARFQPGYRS

[10] = molecular target: MAP kinase p38 (Homo sapiens) (UniProt O15264+Q15759+Q16539+P53778); assay: Inhibition of p38 phosphorylation in LPS-stimulated human THP1-XBlue-MD2-CD14 cells at 1 uM pre-incubated for 1 hr before LPS-stimulation for 30 mins by Western blot analysis; in short: as §2
[11] = molecular target: c-Jun N-terminal kinase, JNK (Homo sapiens) (UniProt P45983+P53779+P45984); assay: Inhibition of JNK phosphorylation in LPS-stimulated human THP1-XBlue-MD2-CD14 cells at 1 uM pre-incubated for 1 hr before LPS-stimulation for 30 mins by Western blot analysis; in short: as §2
THP-1 [12] = assay: Induction of TNFalpha production in PMA-differentiated human THP1 cells at 1 uM pre-incubated for 1 hr before LPS-stimulation for 24 hrs by ELISA; type: cell-based; conditions: thp-1, 24 h; in short: as §1
THP-1 [13] = assay: Induction of IL-1beta production in PMA-differentiated human THP1 cells at 1 uM pre-incubated for 1 hr before LPS-stimulation for 24 hrs by ELISA; type: cell-based; conditions: thp-1, 24 h; in short: as §1
THP-1 [14] = assay: Antiinflammatory activity in PMA-differentiated human THP1 cells assessed as inhibition of TNFalpha production at 0.1 uM pre-incubated for 1 hr before LPS-stimulation for 24 hrs by ELISA; type: functional, cell-based; in short: as §1
THP-1 [15] = assay: Induction of IL-1beta production in PMA-differentiated human THP1 cells at 0.1 uM pre-incubated for 1 hr before LPS-stimulation for 24 hrs by ELISA; type: cell-based; conditions: thp-1, 24 h; in short: as §1

## COc1ccc(/C=C/c2c(CC=C(C)C)c(O)cc3c2CCC(C)(C)O3)cc1O
[1]
  pIC50: 4.90
[2]
  pIC50: 4.45
[3]
  Ratio IC50: 0.36
[4]
  IC50: Not Active
THP-1 [5]
  pIC50: 5.48
THP-1 [6]
  inhibition: Active

## C=CC(C)(C)c1cc(/C=C/c2cc(OC)cc(OC)c2)ccc1OC
THP-1 [5]
  pIC50: < 5.00
Homo sapiens
  inhibition: Active
THP-1 [6]
  inhibition: Active
THP-1 [7]
  inhibition: inactive

## CC(C)=CCc1c(O)cc2c(c1/C=C\c1ccc(O)cc1)CCC(C)(C)O2
THP-1 [5]
  pIC50: 5.31
THP-1 [6]
  inhibition: Active

## COc1ccc(/C=C/c2c(CC=C(C)C)c(O)cc(O)c2CC=C(C)C)cc1
[1]
  pIC50: 6.10
[2]
  pIC50: 5.33
[3]
  Ratio IC50: 0.17
[4]
  pIC50: 5.96
THP-1 [5]
  pIC50: 5.57
Homo sapiens
  inhibition: Active
THP-1 [6]
  inhibition: Active

## COc1ccc(/C=C/c2c(CC=C(C)C)c(O)cc(O)c2CC=C(C)C)cc1O
[1]
  pIC50: 6.05
[2]
  pIC50: 4.83
[3]
  Ratio IC50: 0.06
[4]
  pIC50: 6.05
THP-1 [5]
  pIC50: 5.41
THP-1 [6]
  inhibition: Active

## CC1(C)C=Cc2c(O)cc(/C=C/c3ccc(O)cc3)cc2O1 [ARAHYPIN-5]
[1]
  pIC50: 4.88
[2]
  pIC50: < 4.70
[4]
  pIC50: 5.62
THP-1 [5]
  pIC50: < 5.00
Homo sapiens
  inhibition: Active
THP-1 [6]
  inhibition: Active
THP-1 [7]
  inhibition: inactive
[8]
  inhibition: Active
[9]
  inhibition: inactive
[10]
  inhibition: inactive
[11]
  inhibition: inactive

## CC(C)=CCc1c(O)cc(/C=C/c2ccc(O)cc2O)cc1O
THP-1 [5]
  pIC50: < 5.00
THP-1 [6]
  inhibition: inactive
THP-1 [12]
  Activity: Toxic
THP-1 [13]
  Activity: Toxic

## CC(C)=CCc1c(O)cc(O)c(CC=C(C)C)c1/C=C/c1ccc(O)cc1
[1]
  pIC50: 6.40
[2]
  pIC50: 5.24
[3]
  Ratio IC50: 0.07
[4]
  pIC50: 6.05
THP-1 [5]
  pIC50: 4.89
Homo sapiens
  inhibition: Active
THP-1 [6]
  inhibition: Active
THP-1 [7]
  inhibition: Active

## COc1cc(/C=C\c2ccc(OC)c(CC=C(C)C)c2)cc(OC)c1
THP-1 [5]
  pIC50: < 5.00
Homo sapiens
  inhibition: Active
THP-1 [6]
  inhibition: Active
THP-1 [7]
  inhibition: Active

## COc1cc(/C=C/c2ccc(OC)c(CC=C(C)C)c2)cc(OC)c1
THP-1 [5]
  pIC50: < 5.00
THP-1 [6]
  inhibition: Active
THP-1 [7]
  inhibition: Active

## C[C@]12C=CC(=O)C=C1CC[C@@H]1[C@@H]2C(=O)C[C@@]2(C)[C@H]1CC[C@]2(O)C(=O)CO
Homo sapiens
  inhibition: Active

## COc1ccc(/C=C/c2c(CC=C(C)C)c(O)cc3c2CC(O)C(C)(C)O3)cc1 (stereo not given)
THP-1 [5]
  pIC50: 5.74
THP-1 [6]
  inhibition: inactive
THP-1 [14]
  inhibition: Active
THP-1 [15]
  Activity: Toxic
